Published values collected from several papers.
Lines come from different studies, so protocols differ.
Mode: agonist
GPR84: G-protein coupled receptor 84 (GPR84, Homo sapiens, UniProt Q9NQS5)
AVPR2: Vasopressin V2 receptor (AVPR2, Homo sapiens, UniProt P30518)
Peroxisome proliferator-activated receptor alpha: Peroxisome proliferator-activated receptor alpha (Rattus norvegicus, UniProt P37230)
MC3R: Melanocortin receptor 3 (MC3R, Homo sapiens, UniProt P41968)
DRD2: D(2) dopamine receptor (DRD2, Homo sapiens, UniProt P14416)
Neuromedin-U receptor 2: Neuromedin-U receptor 2 (Mus musculus, UniProt Q8BZ39)

With `CCCCCCCCCNc1cc(=O)[nH]c(=O)[nH]1` the EC50 was 30.2 nM (GPR84; cAMP).
The EC50 of `NCCCC[C@H](NC(=O)[C@@H]1CCCN1C(=O)[C@@H]1CSSC[C@H](N)C(=O)N[C@@H](Cc2ccc(O)cc2)C(=O)N[C@@H](Cc2ccccc2)C(=O)N[C@@H](CCC(N)=O)C(=O)N[C@@H](CC(N)=O)C(=O)N1)C(=O)NCC(N)=O` is reported as 0.024 nM (AVPR2; cAMP; TR-FRET).
`Cc1ccc(C)c(OCCCC(C)(C)C(=O)O)c1` gave an EC50 of 122000 nM (Peroxisome proliferator-activated receptor alpha; reporter gene; luciferase).
For `CCCCCCCCCCNc1cc(O)nc(O)n1`, the EC50 was 20.9 nM (GPR84; cAMP).
With `CC(=O)N[C@H]1CSSC[C@@H](C(=O)N[C@@H](Cc2c[nH]c3ccccc23)C(N)=O)NC(=O)[C@@H](Cc2ccccc2)NC(=O)[C@H](CCCNC(=N)N)NC1=O` the EC50 was 2400 nM (MC3R; cAMP).
`NCCCC[C@H](NC(=O)[C@@H]1CCCN1C(=O)[C@@H]1CSSC[C@H](NC(=O)CNC(=O)CNC(=O)CN)C(=O)N[C@@H](Cc2ccc(O)cc2)C(=O)N[C@@H](Cc2ccccc2)C(=O)N[C@@H](CCC(N)=O)C(=O)N[C@@H](CC(N)=O)C(=O)N1)C(=O)NCC(N)=O` gave an EC50 of 28 nM (AVPR2; cAMP; TR-FRET).
The EC50 of `O=Nc1c(NCCCc2ccccc2)[nH]c(=O)[nH]c1=O` is reported as 1500 nM (GPR84; cAMP).
`CNc1nc2cc(OCCCCN3CCN(c4cccc5ccc(C)nc45)CC3)ccc2s1` gave an EC50 of 28 nM (DRD2; cAMP; luciferase).
The EC50 of `O=c1[nH]c(NCCc2ccc(Br)cc2)c(Br)c(=O)[nH]1` is reported as 372 nM (GPR84; cAMP).
The EC50 of `CCCC[C@H](NC(=O)[C@H](CO)NC(=O)[C@H](Cc1ccc(O)cc1)NC(=O)[C@H](CO)NC(C)=O)C(=O)N[C@@H](CCC(=O)O)C(=O)N[C@@H](Cc1c[nH]cn1)C(=O)N[C@@H](C)C(=O)N[C@@H](CCCNC(=N)N)C(=O)N[C@@H](Cc1c[nH]c2ccccc12)C(=O)NCC(=O)N[C@@H](CCCCN)C(=O)N1CCC[C@H]1C(=O)N[C@H](C(=O)NCC(=O)N[C@@H](CCCCN)C(=O)N[C@@H](CCCCN)C(=O)N[C@@H](CCCNC(=N)N)C(N)=O)C(C)C` is reported as 165 nM (MC3R; cAMP).
The EC50 of `C[C@H](NC(=O)Cc1ccccc1)C(=O)N[C@H](Cc1c[nH]c2ccccc12)C(=O)NCCc1ccccc1` is reported as 110 nM (Bombesin receptor subtype-3 (Brs3, Rattus norvegicus, UniProt Q8K418); calcium signal; fluorescence).
`CC(C)(Oc1ccc(C(=O)c2ccc(Cl)cc2)cc1)C(=O)O` gave an EC50 of 194000 nM (Peroxisome proliferator-activated receptor alpha; reporter gene; luciferase).
`CC(C)=CCNc1ncnc2c1ncn2[C@@H]1O[C@H](CO)[C@@H](O)[C@H]1O` has an EC50 of 2000 nM (Adenosine receptor A3 (ADORA3, Homo sapiens, UniProt P0DMS8); cAMP).
`CC(C)C[C@H](NC(=O)[C@H](Cc1ccccc1)NC(=O)[C@@H](N)Cc1ccc(O)cc1)C(=O)N[C@@H](Cc1ccccc1)C(=O)N[C@@H](CCCNC(=N)N)C(=O)N1CCC[C@H]1C(=O)N[C@@H](CCCNC(=N)N)C(=O)N[C@@H](CC(N)=O)C(N)=O` gave an EC50 of 8.32 nM (Neuromedin-U receptor 2; β-arrestin recruitment).
`FC(F)(F)c1nc2cc(OCCCCN3CCN(c4cccc(Cl)c4Cl)CC3)ccc2s1` has an EC50 of 160 nM (DRD2; β-arrestin recruitment).
`O=c1cc(NCCc2cccc(F)c2)[nH]c(=O)[nH]1` has an EC50 of 389 nM (GPR84; cAMP).
`CC(C)C[C@H](NC(=O)[C@H](Cc1ccccc1)NC(=O)[C@H](Cc1ccc(O)cc1)NC(=O)CNC(=O)[C@H](CCCNC(=N)N)NC(=O)[C@H](CO)NC(=O)[C@H](CCC(N)=O)NC(=O)[C@H](CO)NC(=O)[C@H](C)NC(=O)[C@H](Cc1ccccc1)NC(=O)[C@@H]1CCCN1C(=O)[C@H](CO)NC(=O)[C@H](CCC(N)=O)NC(=O)[C@H](Cc1ccccc1)NC(=O)[C@H](CCC(=O)O)NC(=O)[C@H](CCC(=O)O)NC(=O)[C@H](CC(=O)O)NC(=O)[C@@H](NC(=O)[C@H](CCCNC(=N)N)NC(=O)[C@@H](N)Cc1ccccc1)C(C)C)C(=O)N[C@@H](Cc1ccccc1)C(=O)N[C@@H](CCCNC(=N)N)C(=O)N1CCC[C@H]1C(=O)N[C@@H](CCCNC(=N)N)C(=O)N[C@@H](CC(N)=O)C(N)=O` gave an EC50 of 0.331 nM (Neuromedin-U receptor 2; β-arrestin recruitment).
